Source: ChEMBL document CHEMBL1828503, “Design, synthesis and docking studies of quinoline-oxazolidinone hybrid molecules and their antitubercular properties” (2011)
In brackets after ≈: the same amount, converted by molar mass.

Legend:
Format in all cases: functional
[1] = test system: Staphylococcus aureus; experiment: Antimicrobial activity against Staphylococcus aureus ATCC 25923 after 18 to 48 hrs by serial dilution method
[2] = test system: Streptococcus pyogenes; experiment: Antimicrobial activity against Streptococcus pyogenes clinical isolate after 18 to 48 hrs by serial dilution method
[3] = test system: Pseudomonas aeruginosa; experiment: Antimicrobial activity against Pseudomonas aeruginosa ATCC 27853 after 18 to 48 hrs by serial dilution method
[4] = test system: Klebsiella pneumoniae; experiment: Antimicrobial activity against Klebsiella pneumoniae clinical isolate after 18 to 48 hrs by serial dilution method
[5] = test system: Escherichia coli; experiment: Antimicrobial activity against Escherichia coli ATCC 25922 after 18 to 48 hrs by serial dilution method
[6] = test system: Mycobacterium tuberculosis; experiment: Antimicrobial activity against Mycobacterium tuberculosis H37Rv ATCC 27294 after 7 days by resazurin assay; details: H37Rv ATCC 27294, 168 h
Method in brief: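 M. tuberculosis H37Rv ATCC 27294 culture diluted into fresh medium in 96-well microtitre plates. Compounds were taken from 2 mg/mL stocks in DMF, with DMF-only control tubes and rifampicin and isoniazid as references. Plates were incubated 37 °C for 7 days, then 0.01% aqueous resazurin was added and read after 1 h at 37 °C. MIC is the lowest concentration preventing the blue-to-pink change.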

[7] = test system: Mycolicibacterium smegmatis; experiment: Antimicrobial activity against Mycobacterium smegmatis ATCC 19420 after 7 days by resazurin assay; details: ATCC 19420, 168 h
Method in brief: (§1)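 Resazurin microplate assay. Culture added to fresh medium in 96-well plates. Compound stocks 2 mg/mL in DMF. DMF-only controls, with rifampicin and isoniazid as references. Incubated 7 days at 37 °C, then 0.01% resazurin in water added. Blue-to-pink change read after 1 h at 37 °C. MIC taken as the lowest concentration preventing the colour change.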

[8] = test system: Mycolicibacterium fortuitum; experiment: Antimicrobial activity against Mycobacterium fortuitum ATCC 19542 after 7 days by resazurin assay; details: ATCC 19542, 168 h; method in brief: as §1
[9] = test system: Mycobacterium tuberculosis; experiment: Antimicrobial activity against Mycobacterium tuberculosis H37Rv ATCC 27294 assessed as growth inhibition after 7 days by resazurin assay

Row | Structure (SMILES) | MIC [1] [µg/mL] | MIC [2] [µg/mL] | MIC [3] [µg/mL] | MIC [4] [µg/mL] | MIC [5] [µg/mL] | MIC [6] [µg/mL] | MIC [7] [µg/mL] | MIC [8] [µg/mL] | growth inhibition (GI) [9] [%]
1 | COc1ccc2nc(C)cc(N3CC(CNC(=O)C4CC4)OC3=O)c2c1 (centres undefined) | 0.8 (≈ 2.25 µM) | 0.4 (≈ 1.13 µM) | 0.4 (≈ 1.13 µM) | 1.6 (≈ 4.5 µM) | 0.8 (≈ 2.25 µM) | 1 (≈ 2.81 µM) | 10 (≈ 28.1 µM) | 10 (≈ 28.1 µM) | 90
2 | COc1ccc2nc(C)cc(NC(=O)CN3CC(CN4CCCC4)OC3=O)c2c1 (centres undefined) | 6.25 (≈ 15.7 µM) | 3.12 (≈ 7.84 µM) | 1.6 (≈ 4.02 µM) | > 12.5 | > 12.5 | 100 (≈ 251 µM) | 100 (≈ 251 µM) | 100 (≈ 251 µM) | 0
3 | COc1ccc2nc(C)cc(N3CC(CNC(=O)c4ccc(C(F)(F)F)cc4)OC3=O)c2c1 (centres undefined) | 0.8 (≈ 1.74 µM) | 0.4 (≈ 0.871 µM) | 0.4 (≈ 0.871 µM) | 0.8 (≈ 1.74 µM) | 0.4 (≈ 0.871 µM) | 0.625 (≈ 1.36 µM) | 10 (≈ 21.8 µM) | 2.5 (≈ 5.44 µM) | 90
4 | COc1ccc2nc(C)cc(N3CC(CNC(=O)c4ccc(Cl)cc4)OC3=O)c2c1 (centres undefined) | 1.6 (≈ 3.76 µM) | 3.12 (≈ 7.34 µM) | 6.25 (≈ 14.7 µM) | 6.25 (≈ 14.7 µM) | 3.12 (≈ 7.34 µM) | 100 (≈ 235 µM) | 100 (≈ 235 µM) | 100 (≈ 235 µM) | 85
5 | COc1ccc2nc(C)cc(NC(=O)CN3CC(CN4CCN(C)CC4)OC3=O)c2c1 (centres undefined) | 0.8 (≈ 1.87 µM) | 0.4 (≈ 0.936 µM) | 1.6 (≈ 3.74 µM) | 0.1 (≈ 0.234 µM) | 0.4 (≈ 0.936 µM) | 1 (≈ 2.34 µM) | 10 (≈ 23.4 µM) | 10 (≈ 23.4 µM) | 90
6 | COc1ccc2nc(C)cc(N3CC(CNC(=O)c4ccc(F)cc4)OC3=O)c2c1 (centres undefined) | 0.8 (≈ 1.95 µM) | 0.4 (≈ 0.977 µM) | 0.4 (≈ 0.977 µM) | 0.1 (≈ 0.244 µM) | 0.2 (≈ 0.488 µM) | 1 (≈ 2.44 µM) | 10 (≈ 24.4 µM) | 10 (≈ 24.4 µM) | 90
7 | COc1ccc2nc(C)cc(NC(=O)CN3CC(CN4CCN(C(C)C)CC4)OC3=O)c2c1 (centres undefined) | 1.6 (≈ 3.51 µM) | 1.6 (≈ 3.51 µM) | 0.8 (≈ 1.76 µM) | 3.12 (≈ 6.86 µM) | 0.8 (≈ 1.76 µM) | 5 (≈ 11 µM) | 100 (≈ 220 µM) | 100 (≈ 220 µM) | 85
8 | COc1ccc2nc(C)cc(NC(=O)CN3CC(CN4CCOCC4)OC3=O)c2c1 (centres undefined) | 0.8 (≈ 1.93 µM) | 0.2 (≈ 0.483 µM) | 0.4 (≈ 0.965 µM) | 0.1 (≈ 0.241 µM) | 0.1 (≈ 0.241 µM) | 1 (≈ 2.41 µM) | 10 (≈ 24.1 µM) | 10 (≈ 24.1 µM) | 95
9 | COc1ccc2nc(C)cc(NC(=O)CN3CC(CN(C)C)OC3=O)c2c1 (centres undefined) | 0.8 (≈ 2.15 µM) | 0.8 (≈ 2.15 µM) | 0.2 (≈ 0.537 µM) | 0.4 (≈ 1.07 µM) | 0.2 (≈ 0.537 µM) | 0.625 (≈ 1.68 µM) | 2.5 (≈ 6.71 µM) | 10 (≈ 26.9 µM) | 95
10 | COc1ccc2nc(C)cc(NC(=O)CN3CC(CN4CCN(C(C)(C)C)CC4)OC3=O)c2c1 (centres undefined) | 1.6 (≈ 3.41 µM) | 0.8 (≈ 1.7 µM) | 0.8 (≈ 1.7 µM) | 1.6 (≈ 3.41 µM) | 1.6 (≈ 3.41 µM) | 100 (≈ 213 µM) | 100 (≈ 213 µM) | 100 (≈ 213 µM) | 0
11 | COc1ccc2nc(C)cc(NC(=O)CN3CC(CN4CCC(C)CC4)OC3=O)c2c1 (centres undefined) | > 12.5 | 6.25 (≈ 14.7 µM) | > 12.5 | 6.25 (≈ 14.7 µM) | 6.25 (≈ 14.7 µM) | 100 (≈ 234 µM) | 100 (≈ 234 µM) | 100 (≈ 234 µM) | 0
12 | COc1ccc2nc(C)cc(NC(=O)CN3CC(CNC4CCCC4)OC3=O)c2c1 (centres undefined) | > 12.5 | 6.25 (≈ 15.2 µM) | > 12.5 | 6.25 (≈ 15.2 µM) | > 12.5 | 100 (≈ 242 µM) | 100 (≈ 242 µM) | 100 (≈ 242 µM) | 0
13 | COc1ccc(C(=O)NCC2CN(c3cc(C)nc4ccc(OC)cc34)C(=O)O2)c(C)c1 (centres undefined) | 0.8 (≈ 1.84 µM) | 1.6 (≈ 3.67 µM) | 3.12 (≈ 7.18 µM) | 0.8 (≈ 1.84 µM) | 1.6 (≈ 3.67 µM) | 1 (≈ 2.3 µM) | 100 (≈ 230 µM) | 100 (≈ 230 µM) | 85
14 | O=C(O)c1cn(C2CC2)c2cc(N3CCNCC3)c(F)cc2c1=O [CIPROFLOXACIN] | 1 (≈ 3.02 µM) | – | 0.4 (≈ 1.21 µM) | – | 0.025 (≈ 0.0754 µM) | – | – | – | –
15 | COc1ccc2nc(C)cc(NC(=O)CN3CC(CNC4CC4)OC3=O)c2c1 (centres undefined) | 1.6 (≈ 4.16 µM) | 3.12 (≈ 8.13 µM) | 1.6 (≈ 4.16 µM) | > 12.5 | > 12.5 | 10 (≈ 26 µM) | 100 (≈ 260 µM) | 100 (≈ 260 µM) | 90
